Laboratory results published in ChEMBL document CHEMBL1250540, “Design, synthesis, and binding of homologated truncated 4'-thioadenosine derivatives at the human A3 adenosine receptors” (Bioorg Med Chem, 2010).

Legend:
Type in all cases: cell-based
[1] = biological target: T1, Adenosine receptor A1 (Homo sapiens) (UniProt P30542); assay: Displacement of [3H]R-PIA from human adenosine A1 receptor expressed CHO cells at 10 uM after 60 mins by gamma counting relative to NECA
T1 sequence (whole entry): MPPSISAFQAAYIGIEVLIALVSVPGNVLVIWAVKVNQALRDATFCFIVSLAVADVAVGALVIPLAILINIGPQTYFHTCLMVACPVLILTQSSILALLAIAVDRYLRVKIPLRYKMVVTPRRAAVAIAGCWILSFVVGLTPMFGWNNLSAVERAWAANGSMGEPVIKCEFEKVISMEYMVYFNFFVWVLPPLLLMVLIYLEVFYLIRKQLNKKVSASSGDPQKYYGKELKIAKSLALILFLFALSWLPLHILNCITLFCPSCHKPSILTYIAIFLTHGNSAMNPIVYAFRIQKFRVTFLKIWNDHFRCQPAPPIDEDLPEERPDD
How it was run: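 Membranes from CHO cells stably expressing human A1AR were incubated with 1 nM [3H]PIA at 25 °C for 60 min in 50 mM Tris–HCl (pH 7.4) with 10 mM MgCl2. Nonspecific binding was defined with CPA. Results are mean ± sem, n = 3–5.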

[2] = biological target: Adenosine receptor A2a (Homo sapiens) (UniProt P29274); assay: Displacement of [3H]CGS 21680 from human adenosine A2A receptor expressed HEK293 cells at 10 uM after 60 mins by gamma counting relative to NECA
How it was run: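 Membranes from HEK-293 cells stably expressing human A2AAR were incubated with 15 nM [3H]CGS21680 at 25 °C for 60 min in 50 mM Tris–HCl (pH 7.4) with 10 mM MgCl2. Incubation was stopped by GF/B filtration. Results are mean ± sem, n = 3–5.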

[3] = biological target: T2, Adenosine receptor A3 (Homo sapiens) (UniProt P0DMS8); assay: Displacement of [125I]I-AB-MECA from human adenosine A3 receptor expressed CHO cells at 10 uM after 60 mins by gamma counting relative to NECA
T2 sequence (whole entry): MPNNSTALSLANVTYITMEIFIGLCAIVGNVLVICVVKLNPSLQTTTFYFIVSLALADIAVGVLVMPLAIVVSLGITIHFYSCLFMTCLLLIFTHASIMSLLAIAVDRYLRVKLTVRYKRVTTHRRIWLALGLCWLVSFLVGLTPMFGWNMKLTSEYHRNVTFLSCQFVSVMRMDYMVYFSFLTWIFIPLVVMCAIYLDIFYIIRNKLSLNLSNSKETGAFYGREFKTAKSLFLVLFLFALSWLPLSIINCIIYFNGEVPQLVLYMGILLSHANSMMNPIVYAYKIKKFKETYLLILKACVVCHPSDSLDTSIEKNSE
How it was run: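 Competition binding used membranes from CHO cells stably expressing human A3AR with 0.5 nM [125I]I-AB-MECA and test nucleoside in 50 mM Tris–HCl (pH 7.4) with 10 mM MgCl2 and 1 mM EDTA, at 25 °C for 60 min. Nonspecific binding was defined with Cl-IB-MECA. Percent inhibition was taken at a single concentration. Results are mean ± sem, n = 3–5.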

Adenosine receptor A2a (Homo sapiens), sequence (P29274 whole entry): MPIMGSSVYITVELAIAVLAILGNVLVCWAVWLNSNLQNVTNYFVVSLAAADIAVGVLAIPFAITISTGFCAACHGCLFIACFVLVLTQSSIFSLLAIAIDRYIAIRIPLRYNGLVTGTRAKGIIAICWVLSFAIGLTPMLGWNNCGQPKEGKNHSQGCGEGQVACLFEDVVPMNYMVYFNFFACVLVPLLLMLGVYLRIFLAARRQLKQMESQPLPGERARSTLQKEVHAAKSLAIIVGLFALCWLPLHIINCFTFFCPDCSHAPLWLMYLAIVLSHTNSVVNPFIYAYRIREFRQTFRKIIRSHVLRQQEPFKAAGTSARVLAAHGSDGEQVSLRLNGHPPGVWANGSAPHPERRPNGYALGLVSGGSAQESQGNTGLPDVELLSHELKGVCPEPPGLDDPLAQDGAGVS

Work on O[C@@H]1[C@H](O)CS[C@H]1Cn1cnc2c(NCc3cccc(Cl)c3)ncnc21 yielded an inhibition [1] of 3.3%, an inhibition [2] of 13% and an inhibition [3] of 8.9%.

O[C@@H]1[C@H](O)CS[C@H]1Cn1cnc2c(NCc3cccc(Cl)c3)nc(Cl)nc21 gave an inhibition [1] of 3.2%, an inhibition [2] of 11% and an inhibition [3] of 13.6%.

Compound O[C@@H]1[C@H](O)CS[C@H]1Cn1cnc2c(NCc3cccc(I)c3)ncnc21 has an inhibition [1] of 9.6%, an inhibition [2] of 18.2% and an inhibition [3] of 13.9%.

Work on O[C@@H]1[C@H](O)CS[C@H]1Cn1cnc2c(NCc3cccc(Br)c3)nc(Cl)nc21 yielded an inhibition [1] of 23.6%, an inhibition [2] of 2% and an inhibition [3] of 21%.

O[C@@H]1[C@H](O)CS[C@H]1Cn1cnc2c(NCc3cccc(F)c3)nc(Cl)nc21 gave an inhibition [1] of 7.9%, an inhibition [2] of 12% and an inhibition [3] of 17.6%.

O[C@@H]1[C@H](O)CS[C@H]1Cn1cnc2c(NCc3cccc(I)c3)nc(Cl)nc21 was tested, and the inhibition [1] was 16.4%, the inhibition [2] was 18.4% and the inhibition [3] was 10%.

O[C@@H]1[C@H](O)CS[C@H]1Cn1cnc2c(NCc3cccc(F)c3)ncnc21 was tested, and the inhibition [1] was 0.3%, the inhibition [2] was 14% and the inhibition [3] was 8.7%.

O[C@@H]1[C@H](O)CS[C@H]1Cn1cnc2c(NCc3cccc(Br)c3)ncnc21 was tested, and the inhibition [1] was 6.6%, the inhibition [2] was 25.8% and the inhibition [3] was 6.1%.
